Source: ChEMBL document CHEMBL4308835, “Fluorine-Substituted Pyrrolo[2,3- d]Pyrimidine Analogues with Tumor Targeting via Cellular Uptake by Folate Receptor α and the Proton-Coupled Folate Transporter and Inhibition of de Novo Purine Nucleotide Biosynthesis” (J Med Chem, 2018)
The source made the active and inactive calls. The rule behind the calls is not given here.

Legend:
[1] = Antiproliferative activity in Chinese hamster R2 cells deficient in RFC, PCFT, and FRalpha assessed as reduction in cell growth after 96 hrs by Cell-Titer Blue assay; type: cell-based; conditions: Cricetulus griseus, R2, 96 h
[2] = molecular target: T1, Reduced folate transporter (Homo sapiens) (UniProt P41440); assay: Inhibition of human RFC2 expressed in human HeLa R1-11 cells assessed as reduction in [3H]MTX uptake at pH 7.2 at 10 uM measured over 2 mins relative to control; type: cell-based
T1 sequence (whole entry): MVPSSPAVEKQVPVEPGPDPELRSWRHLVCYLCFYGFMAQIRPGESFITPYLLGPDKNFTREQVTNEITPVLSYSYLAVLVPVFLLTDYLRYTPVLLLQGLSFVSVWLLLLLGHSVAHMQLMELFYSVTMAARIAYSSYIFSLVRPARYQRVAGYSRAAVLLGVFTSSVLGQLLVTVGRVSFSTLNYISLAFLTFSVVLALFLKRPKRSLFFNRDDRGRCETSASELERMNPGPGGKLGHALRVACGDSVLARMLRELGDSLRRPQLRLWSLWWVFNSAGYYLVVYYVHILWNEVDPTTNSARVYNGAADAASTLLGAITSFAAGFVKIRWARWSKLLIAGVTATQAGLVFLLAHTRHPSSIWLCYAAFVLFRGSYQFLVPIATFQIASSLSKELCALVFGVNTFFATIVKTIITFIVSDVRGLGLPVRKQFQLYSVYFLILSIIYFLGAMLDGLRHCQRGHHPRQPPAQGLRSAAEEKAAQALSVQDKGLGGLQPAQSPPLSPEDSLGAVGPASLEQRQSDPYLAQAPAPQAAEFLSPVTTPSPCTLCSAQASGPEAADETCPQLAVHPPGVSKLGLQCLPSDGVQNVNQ

[3] = molecular target: T2, Proton-coupled folate transporter (Homo sapiens, UniProt Q96NT5); assay: Inhibition of human PCFT expressed in Chinese hamster R2/PCFT4 cells assessed as reduction in [3H]MTX uptake at pH 5.5 measured over 2 mins by Dixon plot analysis; type: cell-based
T2 sequence (Q96NT5 whole entry): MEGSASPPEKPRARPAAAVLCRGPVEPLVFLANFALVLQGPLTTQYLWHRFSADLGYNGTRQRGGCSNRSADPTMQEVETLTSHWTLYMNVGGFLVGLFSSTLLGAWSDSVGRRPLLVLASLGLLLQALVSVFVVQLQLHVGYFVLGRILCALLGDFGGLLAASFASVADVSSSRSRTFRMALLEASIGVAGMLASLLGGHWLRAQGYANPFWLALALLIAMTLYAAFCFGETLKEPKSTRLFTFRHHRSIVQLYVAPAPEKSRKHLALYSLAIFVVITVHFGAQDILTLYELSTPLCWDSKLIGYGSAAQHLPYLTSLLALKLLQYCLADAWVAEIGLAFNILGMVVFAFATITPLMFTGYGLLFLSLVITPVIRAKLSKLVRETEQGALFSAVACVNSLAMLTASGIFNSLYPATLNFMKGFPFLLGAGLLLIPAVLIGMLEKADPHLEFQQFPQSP
Method in brief: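 Competitor concentrations ranged from 0.05 to 0.5 μM. Ki was obtained by Dixon plot. Mean ± SE of four independent experiments.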

[4] = molecular target: T3, Proton-coupled folate transporter (Homo sapiens) (UniProt Q96NT5); assay: Inhibition of human PCFT expressed in Chinese hamster R2/PCFT4 cells assessed as reduction in [3H]MTX uptake at pH 5.5 at 1 uM measured over 2 mins relative to control; type: cell-based
T3 sequence (whole entry): T2 sequence (Q96NT5 whole entry)

[5] = molecular target: T3, Proton-coupled folate transporter (Homo sapiens); assay: Inhibition of human PCFT expressed in Chinese hamster R2/PCFT4 cells assessed as reduction in [3H]MTX uptake at pH 5.5 at 10 uM measured over 2 mins relative to control; type: cell-based
[6] = molecular target: T3, Proton-coupled folate transporter (Homo sapiens); assay: Inhibition of human PCFT expressed in Chinese hamster R2/PCFT4 cells assessed as reduction in [3H]MTX uptake at pH 5.5 at 1 to 10 uM measured over 2 mins; type: cell-based
[7] = molecular target: Folate receptor alpha (Homo sapiens) (UniProt P15328); assay: Displacement of [3H]folic acid from human FRalpha expressed in Chinese hamster RT16 cells at 10 to 1000 nM after 15 mins; type: cell-based
Chain of Folate receptor alpha (Homo sapiens) (P15328 25-234 limits assumed): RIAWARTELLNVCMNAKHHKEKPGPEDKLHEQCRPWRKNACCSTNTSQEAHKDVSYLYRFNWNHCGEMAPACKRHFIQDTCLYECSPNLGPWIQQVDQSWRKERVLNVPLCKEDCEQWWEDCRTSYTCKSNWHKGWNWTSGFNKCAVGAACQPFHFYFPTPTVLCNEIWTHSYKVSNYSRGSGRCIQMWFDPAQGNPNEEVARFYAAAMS
Method in brief: (§1)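 RT16 (FRα) or D4 (FRβ) CHO cells at ~80% confluence were washed with PBS at 4 °C, then with pH 3.5 acetate buffer to strip bound folate, then HEPES-buffered saline pH 7.4. Cells were incubated with 50 nM [³H]folic acid plus competitor (10–1000 nM) for 15 min at 4 °C, washed, and solubilized in NaOH. Bound radioactivity was normalized to protein.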

[8] = molecular target: Folate receptor beta (Homo sapiens) (UniProt P14207); assay: Displacement of [3H]folic acid from human FRbeta expressed in Chinese hamster D4 cells at 10 to 1000 nM after 15 mins; type: cell-based; method in brief: as §1
Chain of Folate receptor beta (Homo sapiens) (P14207 17-230 limits assumed): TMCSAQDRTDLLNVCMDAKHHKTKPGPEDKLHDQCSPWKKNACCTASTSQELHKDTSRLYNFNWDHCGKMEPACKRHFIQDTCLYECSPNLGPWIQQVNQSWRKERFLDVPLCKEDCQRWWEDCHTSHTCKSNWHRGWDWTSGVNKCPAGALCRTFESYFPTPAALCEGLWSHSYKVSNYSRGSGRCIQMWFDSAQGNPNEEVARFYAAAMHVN

[9] = molecular target: T4, Trifunctional purine biosynthetic protein adenosine-3 (Homo sapiens, UniProt P22102); assay: Inhibition of GARFTase in human IGROV1 cells assessed as decrease in incorporation of [14C(U)glycine into [14C]formyl GAR formation after 24 hrs; type: cell-based
T4 sequence (P22102 whole entry): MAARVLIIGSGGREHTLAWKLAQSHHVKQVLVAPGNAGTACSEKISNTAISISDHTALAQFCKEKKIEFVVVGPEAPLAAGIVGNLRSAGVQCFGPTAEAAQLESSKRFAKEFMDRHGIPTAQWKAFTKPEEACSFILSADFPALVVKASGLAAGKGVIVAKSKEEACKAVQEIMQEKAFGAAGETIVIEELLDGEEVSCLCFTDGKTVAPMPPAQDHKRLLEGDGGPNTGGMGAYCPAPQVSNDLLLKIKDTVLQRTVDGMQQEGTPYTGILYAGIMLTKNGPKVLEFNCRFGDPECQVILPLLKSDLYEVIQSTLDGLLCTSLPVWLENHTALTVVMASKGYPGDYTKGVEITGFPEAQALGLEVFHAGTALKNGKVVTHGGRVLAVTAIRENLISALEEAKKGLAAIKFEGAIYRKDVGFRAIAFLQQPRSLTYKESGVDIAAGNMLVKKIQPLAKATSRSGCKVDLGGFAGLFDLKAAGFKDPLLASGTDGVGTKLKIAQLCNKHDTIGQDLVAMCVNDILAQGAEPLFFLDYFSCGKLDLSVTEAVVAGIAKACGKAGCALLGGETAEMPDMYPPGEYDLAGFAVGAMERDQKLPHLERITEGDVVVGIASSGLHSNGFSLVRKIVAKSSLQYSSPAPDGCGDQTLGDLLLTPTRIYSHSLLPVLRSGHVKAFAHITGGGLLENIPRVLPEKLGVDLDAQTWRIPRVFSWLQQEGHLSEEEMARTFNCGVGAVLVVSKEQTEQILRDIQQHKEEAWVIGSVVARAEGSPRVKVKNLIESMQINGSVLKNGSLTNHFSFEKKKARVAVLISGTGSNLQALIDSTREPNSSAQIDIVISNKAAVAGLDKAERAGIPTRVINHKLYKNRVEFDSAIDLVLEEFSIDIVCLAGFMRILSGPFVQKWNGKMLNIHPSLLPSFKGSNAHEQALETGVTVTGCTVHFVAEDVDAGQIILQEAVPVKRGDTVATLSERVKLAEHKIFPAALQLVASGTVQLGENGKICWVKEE

IGROV-1 [10] = assay: Antiproliferative activity against FRalpha […] human IGROV1 KD10 cells after 96 hrs by Cell-Titer Blue assay; type: functional, cell-based; conditions: IGROV-1, 96 h
IGROV-1 [11] = assay: Antiproliferative activity against FRalpha […] human IGROV1 KD4 cells after 96 hrs by Cell-Titer Blue assay; type: functional, cell-based; conditions: IGROV-1, 96 h
IGROV-1 [12] = assay: Antiproliferative activity against human IGROV1 cells harboring non targeted control shRNA sequence after 96 hrs by Cell-Titer Blue assay; type: functional, cell-based; conditions: IGROV-1, 96 h
A2780 = assay: Antiproliferative activity against human A2780 cells after 96 hrs by Cell-Titer Blue assay; type: functional, cell-based; conditions: A2780, 96 h
IGROV-1 [13] = assay: Antiproliferative activity against wild type human IGROV1 cells after 96 hrs by Cell-Titer Blue assay; type: functional, cell-based; conditions: IGROV-1, 96 h
[14] = molecular target: T1, Reduced folate transporter (Homo sapiens); assay: Inhibition of human RFC2 expressed in human HeLa R1-11 cells assessed as reduction in [3H]MTX uptake at pH 7.2 at 10 uM measured over 2 mins relative to control
[15] = Binding affinity to human RFC expressed in Chinese hamster PC43-10 cells assessed as antiproliferative activity measured as reduction in cell growth after 96 hrs by Cell-Titer Blue assay
[16] = Binding affinity to human PCFT expressed in Chinese hamster R2/PCFT4 cells assessed as antiproliferative activity measured as reduction in cell growth after 96 hrs by Cell-Titer Blue assay
Homo sapiens [17] = species on record: Homo sapiens; assay: Selectivity ratio of IC50 for human RFC2 expressed in human HeLa R1-11 cells to IC50 for human PCFT4 expressed in human HeLa R1-11 cells; type: cell-based
Homo sapiens [18] = species on record: Homo sapiens; assay: Selectivity ratio of IC50 for human RFC2 expressed in human HeLa R1-11 cells to IC50 for human FR2 expressed in human HeLa R1-11 cells; type: cell-based
[19] = molecular target: T1, Reduced folate transporter (Homo sapiens); assay: Inhibition of human RFC2 expressed in human HeLa R1-11 cells assessed as reduction in [3H]MTX uptake at pH 7.2 at 1 uM measured over 2 mins relative to control; type: cell-based
IGROV-1 [20] = assay: Antiproliferative activity against human IGROV1 cells at 1 to 1000 nM in presence of 320 uM AICA after 96 hrs by Cell-Titer Blue assay; type: functional, cell-based
Method in brief: (§2)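 IGROV1 cells, 2000/well, in folate-free RPMI 1640 with 10% dialyzed FBS, L-glutamine, 25 nM LCV. A range of drug concentrations was given with thymidine (10 μM), adenosine (60 μM) or AICA (320 μM) added. After 96 h, proliferation was measured by Cell-Titer Blue fluorescence. At least triplicate experiments.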

IGROV-1 [21] = assay: Antiproliferative activity against human IGROV1 cells at 1 to 1000 nM in presence of 10 uM thymidine after 96 hrs by Cell-Titer Blue assay; type: functional, cell-based; method in brief: as §2
IGROV-1 [22] = assay: Antiproliferative activity against human IGROV1 cells at 1 to 1000 nM in presence of 60 uM adenosine after 96 hrs by Cell-Titer Blue assay; type: functional, cell-based; method in brief: as §2
IGROV-1 [23] = assay: Anticlonogenic activity against human IGROV1 cells incubated for 24 hrs followed by compound wash out and measured after 10 days by methylene blue staining-based assay; type: functional, cell-based
Method in brief: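 IGROV1 cells plated in folate-free RPMI 1640 (pH 7.2), 10% dialyzed FBS, 25 nM LCV. After 24 h adherence, exposed to drug (0–20 μM) for 24 h at pH 6.8 (25 mM PIPES/25 mM HEPES). Washed, then grown drug-free at pH 7.2 (100 mM HEPES) with 25 nM LCV for up to 10 days at 37 °C. Colonies stained with methylene blue and counted electronically. Values normalized to vehicle controls. Triplicate experiments.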

[24] = Toxicity in NCR SCID mouse xenografted with human IGROV1 cells assessed as weight loss median nadir at 95 mg/kg, iv treated once daily for 4 days per week for 4 weeks starting from 3 days post implantation and measured at day 14 post last dose relative to control; type: organism-based; conditions: in vivo
[25] = Toxicity in NCR SCID mouse xenografted with human IGROV1 cells assessed as weight loss median nadir at 95 mg/kg, iv treated once daily for 4 days per week for 4 weeks starting from 3 days post implantation and measured at day 18 post last dose relative to control; type: organism-based; conditions: in vivo
[26] = Toxicity in NCR SCID mouse xenografted with human IGROV1 cells assessed as weight loss median nadir at 95 mg/kg, iv treated once daily for 4 days per week for 4 weeks starting from 3 days post implantation and measured after conclusion of therapy; type: organism-based; conditions: in vivo
Method in brief: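 Female ICR SCID mice, 10 weeks old, kept on a folate-deficient diet for 14 days before bilateral subcutaneous IGROV1 implants; a control cohort was fed folate-replete chow. Randomized at 5 mice/group. […] Tumors measured twice weekly; body weights recorded daily.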

Row | Compound | IC50 [1] [nM] | inhibition [2] | Ki [3] [nM] | inhibition [4] | inhibition [5] | inhibition [6] | inhibition [7] | IC50 [9] [nM] | IC50 (IGROV-1 [10]) [nM] | IC50 (IGROV-1 [11]) [nM] | IC50 (IGROV-1 [12]) [nM] | IC50 (A2780) [nM] | IC50 (IGROV-1 [13]) [nM] | inhibition [19] | other results
1 | Nc1nc2[nH]c(CCCc3csc(C(=O)N[C@@H](CCC(=O)O)C(=O)O)c3)cc2c(=O)[nH]1 | 355 | < 30% | 280 | Active | Active | Active | Active | 1 | 30.3 | 80.5 | 12.8 | 21.7 | 12.1 |  | inhibition [8]: Active; inhibition [14]: < 30%; IC50 [15]: 197 nM; IC50 [16]: 5.4 nM
2 | Nc1nc2[nH]c(CCCc3ccc(C(=O)N[C@@H](CCC(=O)O)C(=O)O)c(F)c3)cc2c(=O)[nH]1 | 140 | inactive | 260 | 60 to 85% | 90 to 95% | Active |  | 1 to 2.5 | 19.2 | 41 | 1.14 | 2.14 | 1.67 | inactive | Ratio IC50 (Homo sapiens [17]): 92; Ratio IC50 (Homo sapiens [18]): 97
3 | Nc1nc2[nH]c(CCCCc3csc(C(=O)N[C@@H](CCC(=O)O)C(=O)O)c3F)cc2c(=O)[nH]1 | > 1000 | inactive | 250 | 60 to 85% | 90 to 95% | Active | Active |  | 66.9 | 138 | 1.79 | 3.11 | 1.9 | inactive | Activity (IGROV-1 [20]): inactive; Activity (IGROV-1 [21]): Active; Activity (IGROV-1 [22]): inactive; IC50 (IGROV-1 [23]): 200 nM; Activity [24]: 15.7%; Activity [25]: 12.1%; Activity [26]: Non-Toxic
